Published values gathered from unrelated publications.
Lines come from different studies, so protocols differ.
SIRT2: NAD-dependent protein deacetylase sirtuin-2 (SIRT2, Homo sapiens, UniProt Q8IXJ6)
AMY2: Pancreatic alpha-amylase (AMY2, Sus scrofa, UniProt P00690)
CHRM2: Muscarinic acetylcholine receptor M2 (CHRM2, Homo sapiens, UniProt P08172)
HSD11B2: 11-beta-hydroxysteroid dehydrogenase type 2 (HSD11B2, Homo sapiens, UniProt P80365)

SMILES	target	effect on	action	method	concentration	setting	inhibition [%]
O=C(NC1CCC1)[C@H](Cc1c[nH]c2ccccc12)NC(=O)[C@H](CCCCNC(=S)NCc1n[nH]c(=S)o1)NS(=O)(=O)c1cccc(F)c1	SIRT2	enzyme activity	inhibitor		30 µM		11
CC(=S)NCCCC[C@H](NC(=O)OCc1ccccc1)C(=O)N[C@@H](Cc1c[nH]c2ccccc12)C(=O)N[C@@H](CCCNC(=N)N)C(N)=O	SIRT2	enzyme activity	inhibitor		1 µM		20
CCN(c1cc(C#CCN2CCOCC2)cc(C(=O)NCc2c(C)cc(C)[nH]c2=O)c1C)[C@H]1CC[C@H](N(C)CCOC)CC1	N-lysine methyltransferase SMYD2 (SMYD2, Homo sapiens, UniProt Q9NRG4)	enzyme activity	inhibitor		1 µM		8
COc1cc(C=Cc2cc(-c3ccccc3)nc(O)n2)ccc1O	AMY2	enzyme activity	inhibitor	absorbance	2.5 µg/mL		66.3
Cc1ccc(N(O)N=Nc2ccc(S(=O)(=O)Nc3onc(C)c3C)cc2)cc1	AMY2	enzyme activity	inhibitor		180 µg/mL		42.1
Oc1cccc(Nc2nc(-c3ccc(F)cc3F)cs2)c1	CHRM2	cell-free assay			10 µM		-43.3
CCCCCCCCCCC[C@@H](C[C@@H]1OC(=O)[C@H]1CCCCCC)OC(=O)[C@H](CC(C)C)NC=O	Pancreatic triacylglycerol lipase (PNLIP, Sus scrofa, UniProt P00591)	enzyme activity	inhibitor	absorbance	50 µg/mL		92.2
CN(O)N=Nc1ccc(S(=O)(=O)Nc2nccs2)cc1	AMY2	enzyme activity	inhibitor		300 µg/mL		78.9
COc1cc(C=CC(=O)CC(c2ccc(N(C)C)cc2)n2ccnc2)ccc1O (stereo not drawn)	AMY2	enzyme activity	inhibitor	absorbance	1.25 µg/mL		58.2
O=C(O)CN1CCN(CC(=O)O)CCN(CC(=O)O)CC1	Hydroxyacylglutathione hydrolase, mitochondrial (Homo sapiens, UniProt Q16775)	cell-free assay			100 µM		0.85
O=C(NC1CCC1)[C@H](Cc1c[nH]c2ccccc12)NC(=O)[C@H](CCCCNC(=S)NCCn1nn[nH]c1=O)NS(=O)(=O)c1cccc(F)c1	SIRT2	enzyme activity	inhibitor		100 µM		8
O=C(c1ccc(F)cc1)N(Cc1ccccc1)C1CCCCC1	CHRM2	cell-free assay			10 µM		16
CN(C)CCCN1c2ccccc2Sc2ccc(Cl)cc21	HSD11B2	enzyme activity	inhibitor		20 µM	lysate	< 40
O=C(c1ccc(Cl)cc1)N(Cc1ccccc1)C1CCCCC1	Amine oxidase [flavin-containing] A (Maoa, Rattus norvegicus, UniProt P21396)	cell-free assay			10 µM		5.1
CCCCc1oc2ccccc2c1C(=O)c1cc(I)c(OCCN(CC)CC)c(I)c1	HSD11B2	enzyme activity	inhibitor		20 µM	lysate	< 40
CCOCCOCCOCCNC(=S)NCCCC[C@H](NS(C)(=O)=O)C(=O)N[C@H](C)C(=O)N[C@@H](CCCNC(=N)N)C(N)=O	SIRT2	enzyme activity	inhibitor		100 µM		13
C[C@H]1O[C@H](O[C@H]2[C@H](O)[C@@H](O)[C@@H](O[C@H]3[C@H](O)[C@@H](O)C(O)O[C@@H]3CO)O[C@@H]2CO)[C@H](O)[C@@H](O)[C@@H]1N[C@H]1C=C(CO)[C@@H](O)[C@H](O)[C@H]1O (stereo partly drawn)	AMY2	enzyme activity	inhibitor		30 µg/mL		32.1
COc1cc(C=CC(=O)CC(c2ccc([N+](=O)[O-])cc2)n2ccnc2)ccc1O (stereo not drawn)	AMY2	enzyme activity	inhibitor	absorbance	5 µg/mL		75.6
O=C(NC1CCC1)[C@H](Cc1c[nH]c2ccccc12)NC(=O)[C@H](CCCCNC(=S)NCc1cc(O)no1)NS(=O)(=O)c1cccc(F)c1	SIRT2	enzyme activity	inhibitor		30 µM		13
Cc1cccc(N(O)N=Nc2ccc(S(=O)(=O)Nc3onc(C)c3C)cc2)c1	AMY2	enzyme activity	inhibitor		180 µg/mL		36.8
CN(CCOc1ccc(CC2SC(=O)NC2=O)cc1)c1ccccn1 (stereo not drawn)	HSD11B2	enzyme activity	inhibitor		20 µM	lysate	< 40
Cc1noc(NS(=O)(=O)c2ccc(N=NN(C)O)cc2)c1C	AMY2	enzyme activity	inhibitor		120 µg/mL		42.1
CC(=S)NCCCC[C@H](NC(=O)OCc1ccccc1)C(=O)N[C@@H](Cc1c[nH]c2ccccc12)C(=O)N[C@@H](CC(N)=O)C(N)=O	SIRT2	enzyme activity	inhibitor		1 µM		26
CC/C(=N\NC(=O)NCc1cccc(O)c1)c1ccc(O)c(C)c1O	Fibroblast growth factor receptor 3 (FGFR3, Homo sapiens, UniProt P22607, V555M)	enzyme activity	inhibitor		0.1 µM		0.7
CCCN(O)N=Nc1ccc(S(=O)(=O)Nc2cc(C)on2)cc1	AMY2	enzyme activity	inhibitor		120 µg/mL		31.6
COc1cc(C=Cc2cc(-c3ccc(N(C)C)cc3)nc(O)n2)ccc1O	AMY2	enzyme activity	inhibitor	absorbance	1.25 µg/mL		50.3
CCCCCCCCCCCCNC(=O)CCCCC[C@H](NC(=O)OCc1ccccc1)C(=O)N[C@@H](Cc1c[nH]c2ccccc12)C(=O)NC(C)C	SIRT2	enzyme activity	inhibitor		100 µM		29
Cc1ccc(N(O)N=Nc2ccc(S(=O)(=O)Nc3cc(C)on3)cc2)cc1	AMY2	enzyme activity	inhibitor		300 µg/mL		78.9
CC(=S)NCCCC[C@H](NC(=O)OCc1ccccc1)C(=O)N[C@@H](Cc1c[nH]c2ccccc12)C(=O)N[C@@H](CCCCN)C(N)=O	SIRT2	enzyme activity	inhibitor		1 µM		36
CCN(O)N=Nc1ccc(S(=O)(=O)Nc2nccs2)cc1	AMY2	enzyme activity	inhibitor		300 µg/mL		63.2
